Converted amounts (≈) assume the structure as drawn. The source made the active and inactive calls. The calls are words filed in the database; no cut-off is given here.
What was measured:
[1] = test system: Human immunodeficiency virus 1; assay: Antiviral activity against HIV1 infected in human MT4 cells assessed as virus-induced cytopathogenicity after 4 days by MTT assay; format: functional, organism-based; details: Human immunodeficiency virus 1, MT4, 96 h
[2] = Cytotoxicity against human MT4 cells after 96 hrs by MTT assay; format: cell-based
[3] = test system: Staphylococcus epidermidis; assay: Antibacterial activity against methicillin-resistant Staphylococcus epidermidis clinical isolate 318/08 after 18 hrs by twofold serial agar dilution technique; format: functional; details: clinical isolate 318/08, 18 h
In short: (§1)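 Clinical isolates came from patients in Warsaw Medical University Hospitals and were classed as methicillin-susceptible or -resistant. MIC was determined by twofold serial agar dilution on Mueller–Hinton II agar (CLSI), 3.125–400 µg/mL in agar, with compounds in methanol or DMSO. Inoculum was 10^4 CFU/mL and plates were read after 18 h at 35 °C.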

[4] = test system: Staphylococcus epidermidis; assay: Antibacterial activity against methicillin-resistant Staphylococcus epidermidis clinical isolate 311/08 after 18 hrs by twofold serial agar dilution technique; format: functional; details: clinical isolate 311/08, 18 h; in short: as §1
[5] = test system: Staphylococcus epidermidis; assay: Antibacterial activity against methicillin-resistant Staphylococcus epidermidis clinical isolate 317/08 after 18 hrs by twofold serial agar dilution technique; format: functional; details: clinical isolate 317/08, 18 h; in short: as §1
[6] = test system: Staphylococcus epidermidis; assay: Antibacterial activity against methicillin-resistant Staphylococcus epidermidis clinical isolate 377/09 after 18 hrs by twofold serial agar dilution technique; format: functional; details: clinical isolate 377/09, 18 h; in short: as §1
[7] = test system: Staphylococcus epidermidis; assay: Antibacterial activity against methicillin-resistant Staphylococcus epidermidis clinical isolate 316/08 after 18 hrs by twofold serial agar dilution technique; format: functional; details: clinical isolate 316/08, 18 h; in short: as §1
[8] = test system: Staphylococcus epidermidis; assay: Antibacterial activity against methicillin-resistant Staphylococcus epidermidis clinical isolate 341/09 after 18 hrs by twofold serial agar dilution technique; format: functional; details: clinical isolate 341/09, 18 h; in short: as §1
[9] = test system: Staphylococcus epidermidis; assay: Antibacterial activity against methicillin-resistant Staphylococcus epidermidis clinical isolate 315/08 after 18 hrs by twofold serial agar dilution technique; format: functional; details: clinical isolate 315/08, 18 h; in short: as §1
[10] = test system: Staphylococcus epidermidis; assay: Antibacterial activity against methicillin-resistant Staphylococcus epidermidis clinical isolate 340/09 after 18 hrs by twofold serial agar dilution technique; format: functional; details: clinical isolate 340/09, 18 h; in short: as §1
[11] = test system: Staphylococcus epidermidis; assay: Antibacterial activity against methicillin-resistant Staphylococcus epidermidis clinical isolate 343/09 after 18 hrs by twofold serial agar dilution technique; format: functional; details: clinical isolate 343/09, 18 h; in short: as §1
[12] = test system: Staphylococcus epidermidis; assay: Antibacterial activity against methicillin-resistant Staphylococcus epidermidis clinical isolate 342/09 after 18 hrs by twofold serial agar dilution technique; format: functional; details: clinical isolate 342/09, 18 h; in short: as §1
Micrococcus luteus [13] = assay: Antibacterial activity against Micrococcus luteus ATCC 9341 after 18 hrs by twofold serial agar dilution technique; format: functional; details: ATCC 9341, 18 h
Staphylococcus aureus [14] = assay: Antibacterial activity against Staphylococcus aureus NCTC 4163 after 18 hrs by twofold serial agar dilution technique; format: functional; details: NCTC 4163, 18 h
In short: (§2)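 Twofold serial agar dilution on Mueller–Hinton II agar, following CLSI guidelines. Compounds were dissolved in methanol or DMSO and tested at final agar concentrations of 3.125–400 µg/mL. Final inoculum was 10^4 CFU/mL.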

Micrococcus luteus [15] = assay: Antibacterial activity against Micrococcus luteus ATCC 10240 after 18 hrs by twofold serial agar dilution technique; format: functional; details: ATCC 10240, 18 h
[16] = test system: Staphylococcus epidermidis; assay: Antibacterial activity against Staphylococcus epidermidis ATCC 12228 after 18 hrs by twofold serial agar dilution technique; format: functional; details: ATCC 12228, 18 h; in short: as §2
Bacillus subtilis [17] = assay: Antibacterial activity against Bacillus subtilis ATCC 6633 after 18 hrs by twofold serial agar dilution technique; format: functional; details: ATCC 6633, 18 h
Staphylococcus aureus [18] = assay: Antibacterial activity against Staphylococcus aureus ATCC 6538 after 18 hrs by twofold serial agar dilution technique; format: functional; details: ATCC 6538, 18 h; in short: as §2
Staphylococcus aureus [19] = assay: Antibacterial activity against Staphylococcus aureus ATCC 29213 after 18 hrs by twofold serial agar dilution technique; format: functional; details: ATCC 29213, 18 h; in short: as §2
Bacillus cereus [20] = assay: Antibacterial activity against Bacillus cereus ATCC 11778 after 18 hrs by twofold serial agar dilution technique; format: functional; details: ATCC 11778, 18 h
Enterococcus hirae [21] = assay: Antibacterial activity against Enterococcus hirae ATCC 10541 after 18 hrs by twofold serial agar dilution technique; format: functional; details: ATCC 10541, 18 h
Staphylococcus aureus [22] = assay: Antibacterial activity against Staphylococcus aureus ATCC 25923 after 18 hrs by twofold serial agar dilution technique; format: functional; details: ATCC 25923, 18 h; in short: as §2
Bacillus cereus [23] = assay: Antibacterial activity against Bacillus cereus ATCC 11778 at 400 ug/disc after 18 hrs by disc diffusion method; format: functional
In short: (§3)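 Disc diffusion per CLSI on Mueller–Hinton II agar; 9 mm paper discs loaded from methanol or DMSO solutions to 400 µg per disc, dried; growth inhibition zone diameter read after 18 h at 35 °C.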

Micrococcus luteus [24] = assay: Antibacterial activity against Micrococcus luteus ATCC 10240 at 400 ug/disc after 18 hrs by disc diffusion method; format: functional; details: ATCC 10240, 18 h, read-out: DIZ; in short: as §3
Escherichia coli [25] = assay: Antibacterial activity against Escherichia coli NCTC 8196 at 400 ug/disc after 18 hrs by disc diffusion method; format: functional, organism-based; in short: as §3
Escherichia coli [26] = assay: Antibacterial activity against Escherichia coli ATCC 10538 at 400 ug/disc after 18 hrs by disc diffusion method; format: functional, organism-based; in short: as §3
Bacillus subtilis [27] = assay: Antibacterial activity against Bacillus subtilis ATCC 6633 at 400 ug/disc after 18 hrs by disc diffusion method; format: functional; details: ATCC 6633, 18 h, read-out: DIZ; in short: as §3
Candida parapsilosis = assay: Antifungal activity against Candida parapsilosis ATCC 22019 at 400 ug/disc after 18 hrs by disc diffusion method; format: functional, organism-based
In short: (§4)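 Yeasts tested by disc diffusion (CLSI) on RPMI agar with 2% glucose; 9 mm paper discs bearing 400 µg compound from methanol or DMSO solution; inhibition zone diameter read after 18 h at 35 °C.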

Pseudomonas aeruginosa [28] = assay: Antibacterial activity against Pseudomonas aeruginosa ATCC 27853 at 400 ug/disc after 18 hrs by disc diffusion method; format: functional, organism-based; in short: as §3
Enterococcus hirae [29] = assay: Antibacterial activity against Enterococcus hirae ATCC 10541 at 400 ug/disc after 18 hrs by disc diffusion method; format: functional; in short: as §3
Staphylococcus aureus [30] = assay: Antibacterial activity against Staphylococcus aureus ATCC 25923 at 400 ug/disc after 18 hrs by disc diffusion method; format: functional; in short: as §3
Pseudomonas aeruginosa [31] = assay: Antibacterial activity against Pseudomonas aeruginosa ATCC 15442 at 400 ug/disc after 18 hrs by disc diffusion method; format: functional, organism-based; in short: as §3
Candida albicans [32] = assay: Antifungal activity against Candida albicans ATCC 90028 at 400 ug/disc after 18 hrs by disc diffusion method; format: functional, organism-based; in short: as §4
Staphylococcus aureus [33] = assay: Antibacterial activity against Staphylococcus aureus ATCC 29213 at 400 ug/disc after 18 hrs by disc diffusion method; format: functional; in short: as §3
Escherichia coli [34] = assay: Antibacterial activity against Escherichia coli ATCC 25922 at 400 ug/disc after 18 hrs by disc diffusion method; format: functional, organism-based; in short: as §3
[35] = test system: Staphylococcus epidermidis; assay: Antibacterial activity against Staphylococcus epidermidis ATCC 12228 at 400 ug/disc after 18 hrs by disc diffusion method; format: functional; in short: as §3
Pseudomonas aeruginosa [36] = assay: Antibacterial activity against Pseudomonas aeruginosa NCTC 6749 at 400 ug/disc after 18 hrs by disc diffusion method; format: functional, organism-based; in short: as §3
Proteus vulgaris = assay: Antibacterial activity against Proteus vulgaris NCTC 4635 at 400 ug/disc after 18 hrs by disc diffusion method; format: functional, organism-based; in short: as §3
Staphylococcus aureus [37] = assay: Antibacterial activity against Staphylococcus aureus NCTC 4163 at 400 ug/disc after 18 hrs by disc diffusion method; format: functional; in short: as §3
[38] = test system: Bordetella bronchiseptica; assay: Antibacterial activity against Bordetella bronchiseptica ATCC 4617 at 400 ug/disc after 18 hrs by disc diffusion method; format: functional, organism-based; in short: as §3
Micrococcus luteus [39] = assay: Antibacterial activity against Micrococcus luteus ATCC 9341 at 400 ug/disc after 18 hrs by disc diffusion method; format: functional; in short: as §3
Candida albicans [40] = assay: Antifungal activity against Candida albicans ATCC 10231 at 400 ug/disc after 18 hrs by disc diffusion method; format: functional, organism-based; in short: as §4
Staphylococcus aureus [41] = assay: Antibacterial activity against Staphylococcus aureus ATCC 6538 at 400 ug/disc after 18 hrs by disc diffusion method; format: functional; in short: as §3

`Nc1ncnn1/C(S)=N/C1CCCCC1` gave an EC50 [1] greater than 100 µM, a CC50 at 96 h [2] greater than 100 µM and an MIC [3] of 12.5 µg/mL (≈ 55.5 µM). For the same compound, the MIC [4] was 25 µg/mL (≈ 111 µM), the MIC [5] was 25 µg/mL (≈ 111 µM) and the MIC [6] was 25 µg/mL (≈ 111 µM). The MIC [7] was 25 µg/mL (≈ 111 µM), the MIC [8] was 25 µg/mL (≈ 111 µM) and the MIC [9] was 12.5 µg/mL (≈ 55.5 µM). The MIC [10] was 12.5 µg/mL (≈ 55.5 µM), the MIC [11] was 12.5 µg/mL (≈ 55.5 µM) and the MIC [12] was 25 µg/mL (≈ 111 µM).
For `O=C(O)c1cn(C2CC2)c2cc(N3CCNCC3)c(F)cc2c1=O` [CIPROFLOXACIN], the MIC (Micrococcus luteus [13]) was 2 µg/mL (≈ 6.04 µM), the MIC (Staphylococcus aureus [14]) was 0.5 µg/mL (≈ 1.51 µM) and the MIC (Micrococcus luteus [15]) was 1 µg/mL (≈ 3.02 µM). For the same compound, the MIC [16] was 0.5 µg/mL (≈ 1.51 µM), the MIC (Bacillus subtilis [17]) was less than 0.125 µg/mL and the MIC (Staphylococcus aureus [18]) was 0.5 µg/mL (≈ 1.51 µM). It also gave an MIC (Staphylococcus aureus [19]) of 0.5 µg/mL (≈ 1.51 µM), an MIC (Bacillus cereus [20]) of 0.5 µg/mL (≈ 1.51 µM) and an MIC (Enterococcus hirae [21]) of 4 µg/mL (≈ 12.1 µM). For the same compound, the MIC (Staphylococcus aureus [22]) was 0.5 µg/mL (≈ 1.51 µM).
Work on `O=C1Nc2ccc(Cl)cc2[C@@](C#CC2CC2)(C(F)(F)F)O1` [EFAVIRENZ] yielded a CC50 at 96 h [2] of 37 µM.
In the case of `Cc1ccc(NC(=S)Nc2nc[nH]n2)cc1`, the “diameter of the inhibition zone (DIZ)” value (Bacillus cereus [23]) is reported as “inactive”, the zone of inhibition at 400 µg/disc (Micrococcus luteus [24]) is reported as 12 mm and the “diameter of the inhibition zone (DIZ)” value (Escherichia coli [25]) is reported as “inactive”. For the same compound, the “diameter of the inhibition zone (DIZ)” value (Escherichia coli [26]) was “inactive”, the zone of inhibition at 400 µg/disc (Bacillus subtilis [27]) was 13 mm and the EC50 [1] was greater than 50 µM. For the same compound, the CC50 at 96 h [2] was 59 µM, the “diameter of the inhibition zone (DIZ)” value (Candida parapsilosis) was “inactive” and the “diameter of the inhibition zone (DIZ)” value (Pseudomonas aeruginosa [28]) was “inactive”. The “diameter of the inhibition zone (DIZ)” value (Enterococcus hirae [29]) was “inactive”, the “diameter of the inhibition zone (DIZ)” value (Staphylococcus aureus [30]) was “inactive” and the “diameter of the inhibition zone (DIZ)” value (Pseudomonas aeruginosa [31]) was “inactive”. For the same compound, the “diameter of the inhibition zone (DIZ)” value (Candida albicans [32]) was “inactive”, the “diameter of the inhibition zone (DIZ)” value (Staphylococcus aureus [33]) was “inactive” and the “diameter of the inhibition zone (DIZ)” value (Escherichia coli [34]) was “inactive”. The “diameter of the inhibition zone (DIZ)” value [35] was “inactive”, the “diameter of the inhibition zone (DIZ)” value (Pseudomonas aeruginosa [36]) was “inactive” and the “diameter of the inhibition zone (DIZ)” value (Proteus vulgaris) was “inactive”. For the same compound, the “diameter of the inhibition zone (DIZ)” value (Staphylococcus aureus [37]) was “inactive”, the “diameter of the inhibition zone (DIZ)” value [38] was “inactive” and the “diameter of the inhibition zone (DIZ)” value (Micrococcus luteus [39]) was “inactive”. The “diameter of the inhibition zone (DIZ)” value (Candida albicans [40]) was “inactive” and the “diameter of the inhibition zone (DIZ)” value (Staphylococcus aureus [41]) was “inactive”.
With `S=C(Nc1ccc(Cl)c(Cl)c1)Nc1nc[nH]n1` the EC50 [1] was greater than 47 µM and the CC50 at 96 h [2] was 47 µM.
Compound `COc1ccc(NC(=S)Nc2nc[nH]n2)cc1` has an EC50 [1] greater than 100 µM and a CC50 at 96 h [2] greater than 100 µM.
In the case of `O=C(NC(=S)Nc1nc[nH]n1)c1ccccc1`, the EC50 [1] is reported as greater than 100 µM and the CC50 at 96 h [2] is reported as greater than 100 µM.

From ChEMBL document CHEMBL2062460, “Disubstituted thiourea derivatives and their activity on CNS: synthesis and biological evaluation” (Eur J Med Chem, 2012)
